Source: PubChem (Broad Institute)
S100A4 MyoIIA: S100A4-myosin IIA interaction inhibition | S100A4/TAMRA-MyoIIA peptide fluorescence polarization | inhibition, % at 10.7 µM | actives 0.14% (n = 360,000) | AID 652163;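 active = mean inhibition of at least 70% across replicates, with every replicate also reaching that level; inconclusive = mean inhibition reaches 70% but some replicates fall short; inactive = mean inhibition below 70%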
Target sequence (P26447 whole entry, looked up): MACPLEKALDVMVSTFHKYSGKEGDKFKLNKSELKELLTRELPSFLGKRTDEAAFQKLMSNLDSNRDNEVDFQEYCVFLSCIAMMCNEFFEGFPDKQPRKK
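Assay system: human S100A4 monomer with TAMRA-labelled myosin IIA peptide / Buffer or medium: Calcium-containing HEPES buffer, pH 7.2 / Reagent: TAMRA-labelled myosin IIA heavy-chain peptide probe, 5 nM / Compound: one dose per compound / Timing: polarization read 5 min after assay mix addition, stable 5–60 min / Benchmarks: neutral control DMSO, positive control TFP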
RAD54 branch: RAD54 (human) branch migration inhibition; Q92698; actives 0.14% (n = 360,000); inhibition, % at 10.4 µM; RAD54 Holliday junction branch migration, FAM/BHQ fluorescence;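 active = mean normalized replicate activity at least 40 and at least half of replicates scoring 40 or more; inconclusive = only one of the two criteria met; inactive = mean below 40 and under half of replicates reaching 40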;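 also: inhibitors cause a drop in the FAM fluorescence signal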
dFosB activator: enhances mouse delta FosB homodimer DNA binding. P13346. purified delta FosB, TAMRA-CDK5 oligo fluorescence polarization; percent of positive-control signal above neutral wells. activation, % at 25 µM. actives 0.99% (n = 340,000);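 active = mean activation above about 17%, with every replicate also reaching it, limit read from the data, passing the limit was not always enough; inconclusive = only one of the two conditions met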
SR-BI DiI-HDL act: enhances SR-BI lipid uptake from DiI-HDL | AID 504775 | CHO ldlA[mSR-BI] cells, DiI-HDL uptake fluorescence, 3 h; 100 = double the neutral-control signal | activation, % at 12.5 µM | actives 0.096% (n = 320,000);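 active = mean replicate activation of at least 60% and every replicate at or above 60%; inconclusive = mean or all-replicate condition met, but not both; inactive = mean below 60% and not all replicates reaching 60%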
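Assay system: LDL receptor-deficient CHO ldlA cells overexpressing murine SR-BI / Medium: BSA-supplemented, HEPES-buffered Ham's F12, pH 7.4 / Probe or stimulus: DiI-labelled HDL at 10 µg/mL final / Timing: compound with DiI-HDL co-incubation, 3 h at 37 °C / Technique: bottom-read cell fluorescence after medium removal, ex 550/em 595 nm / Measure: HDL uptake via cellular fluorescence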
PvdQ inh: blocks Pseudomonas aeruginosa PvdQ acylase activity; purified PvdQ acylase, fluorescence plate reader; inhibition, % at 10 µM; actives 0.063% (n = 340,000); AID 488965; in the data active = inhibition above about 30%, passing the limit was not always enough; inconclusive = no clear call, values can overlap the other calls
SR-BI HDL uptake: blocks mouse SR-BI lipid uptake from DiI-HDL | Q61009 | AID 488896 | ldlA[mSR-BI] CHO cells, DiI-HDL uptake fluorescence, 3 h | inhibition, % at 12.5 µM | actives 0.96% (n = 320,000);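 active = mean replicate inhibition of at least 70% and a set share of replicates each scoring 70 or more; inconclusive = meets just one of the two criteria; inactive = fails both criteria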
Target sequence (Q61009 whole entry, looked up): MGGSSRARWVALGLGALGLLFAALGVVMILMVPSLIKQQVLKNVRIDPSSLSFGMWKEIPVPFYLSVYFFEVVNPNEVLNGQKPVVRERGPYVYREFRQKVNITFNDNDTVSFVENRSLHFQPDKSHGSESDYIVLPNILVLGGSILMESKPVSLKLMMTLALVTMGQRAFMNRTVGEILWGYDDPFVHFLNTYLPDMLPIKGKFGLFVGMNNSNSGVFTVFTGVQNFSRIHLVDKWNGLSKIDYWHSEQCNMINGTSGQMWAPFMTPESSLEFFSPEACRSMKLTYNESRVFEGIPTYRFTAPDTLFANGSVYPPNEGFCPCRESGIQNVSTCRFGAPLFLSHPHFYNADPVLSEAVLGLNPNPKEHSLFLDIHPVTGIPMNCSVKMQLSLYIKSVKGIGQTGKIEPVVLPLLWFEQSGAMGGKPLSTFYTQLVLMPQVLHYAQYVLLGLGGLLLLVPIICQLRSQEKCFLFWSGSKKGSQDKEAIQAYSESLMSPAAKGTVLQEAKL
A number is an active result; . = inactive; ? = inconclusive; / = not tested or not shown; ! = a repeat was not active. Only some compounds are listed: those with a hit (about 1.6% of all), similar ones and a draw of the others.

SMILES	S100A4 MyoIIA	RAD54 branch	dFosB activator	SR-BI DiI-HDL act	PvdQ inh	SR-BI HDL uptake
COc1ccc(OC)c2sc(NC(=O)c3ccc(Cl)s3)nc12	.	.	.	.	.	87
CCN(CCO)Cc1csc2ccc(Cl)cc12	/	/	.	70.0	.	.
CC(C)(C)C(=O)Nc1cccc(-c2nc3ccccc3[nH]2)c1	/	.	.	.	.	.
CCOC(=O)C1=NN(C(=O)c2ccccc2)C(O)(c2ccc(C)cc2)C1 (centres undefined)	.	/	.	.	.	.
COc1ccccc1C(=O)Nc1ccc2c(c1)C(=O)N(C)[C@H]1CC[C@@H](CC(=O)NCCc3ccncc3)O[C@H]1CO2	.	.	/	/	/	/
O=C(Nc1ccccc1)N[C@H]1CC[C@H](CCn2cc(-c3ccccc3F)nn2)O[C@H]1CO	.	/	/	/	/	/
FC(F)Oc1ccc(NC(=S)NNc2ccnc3cc(Cl)ccc23)cc1	.	.	.	.	.	95
CO[C@H]1CC[C@H]2CCN(C)C(=O)[C@H](C)[C@H](OC)CN(C)C(=O)c3cccc(C#N)c3OC[C@H]1O2	.	.	/	/	/	/
Cc1cccc(OCC(=O)Nc2ccc(N3CCCC3)cc2)c1C	/	.	47	.	.	71
O=C(O)/C=C/c1ccccc1Oc1ccccc1	/	/	.	.	.	.
C/C(=N\NC(=O)c1c(Br)c(C)nn1C)c1ccc(NC(=O)C(C)Oc2ccc(Cl)cc2C)cc1 (centres undefined)	/	.	.	.	.	76
COc1cc(CN2CCN(C(=O)c3ccc(-c4ccccc4)cc3)CC2)cc(OC)c1OC	.	.	.	.	.	83.7
CC(=O)Nc1ccc(NC(=O)CSc2nnc(-c3ccco3)o2)cc1	.	.	.	.	.	.
COc1ccc(-[n+]2c(C)cc(/C=C3\Sc4ccccc4N3C)cc2C)cc1	.	/	28.6	.	.	.
Clc1ccc(-c2nc(-c3ccncc3)no2)c(Cl)c1	.	.	.	.	.	.
O=c1c(C(c2c(O)nc3n(c2=O)CCS3)c2cccc3ccccc23)c(O)nc2n1CCS2	/	54	.	.	.	.
O=C(Nc1nc2ccc(F)cc2s1)c1cccc(S(=O)(=O)N2CCc3ccccc32)c1	.	.	?	.	.	74
Cc1cccc(NC(=O)CSc2nnc(-c3ccc(S(=O)(=O)N4CCCC4)cc3)o2)c1	.	.	.	.	.	.
C[C@@H]1CCCCO[C@@H](CN(C)C(=O)Nc2cccc3ccccc23)[C@H](C)CN([C@@H](C)CO)C(=O)c2cc(NC(=O)Nc3ccc(F)cc3)ccc2O1	.	.	/	/	/	/
CCOc1ccc(NC(=O)CN(C)C(=O)c2ccccc2OCCOc2ccccc2)cc1OCC	.	.	.	.	.	82.1
COc1cccc(C2c3[nH]c4ccccc4c3C[C@H]3C(=O)N(C4CCN(Cc5ccccc5)CC4)CC(=O)N23)c1 (some centres undefined)	.	.	38	.	.	.
COc1ccc(/C=C2\SC(=S)N(CC(=O)NC3C=CS(=O)(=O)C3)C2=O)cc1 (centres undefined)	.	.	85	.	.	.
C/C=C/c1ccc2c(c1)O[C@@H](CN(C)C(=O)NC(C)C)[C@@H](C)CN([C@H](C)CO)S2(=O)=O	.	.	/	/	/	/
CCO/C=C1/C(=O)N(c2ccccc2OC)C(=O)c2ccccc21	.	.	.	.	.	.
O=C(CCN1CCCCC1)N[C@H]1CC[C@@H](CCNS(=O)(=O)c2ccc(Cl)cc2)O[C@H]1CO	82.4	.	/	/	/	/
SMILES	S100A4 MyoIIA	RAD54 branch	dFosB activator	SR-BI DiI-HDL act	PvdQ inh	SR-BI HDL uptake
Cc1noc(C)c1S(=O)(=O)Nc1cccc2c1O[C@H](CN(C)S(=O)(=O)c1ccccc1)[C@H](C)CN([C@H](C)CO)C2=O	.	.	/	/	/	/
CCCc1cn(CC[C@@H]2CC[C@H](NS(=O)(=O)c3ccccc3Cl)[C@@H](CO)O2)nn1	96.7	.	/	/	/	/
CO[C@@H]1CN(C)C(=O)c2ccc(NC(=O)Cc3ccccc3)cc2OC[C@@H](C)NC[C@@H]1C	.	.	/	/	/	/
COc1cccc(CNC(=O)COc2cc3c(c4oc(=O)cc(C)c24)CCC(C)(C)O3)c1	.	.	.	.	.	77.1
COc1ccc(C)cc1NCc1cc(=O)oc2cc(-c3ccccc3)c(O)cc12	/	/	.	.	.	.
CS(=O)(=O)N(Cc1ccc(Cl)cc1)c1ccc(C(=O)NCc2ccccn2)cc1	.	.	.	.	.	.
CSc1cccc(NC(=O)/C=C/c2ccccc2)c1	.	.	.	.	.	73
COc1cccc(S(=O)(=O)N2CC[C@@H]3[C@@H](CO)Nc4ccc(C#Cc5ccccc5)cc4[C@@H]32)c1	103	.	/	/	/	/
COc1cc(/C=N/NC(=S)Nc2cccc(S(=O)(=O)N(C)C)c2)ccc1O	/	.	.	.	.	71
Cc1ccc(C(=O)n2c3ccccc3c3ccccc32)cc1	/	/	.	.	.	74.1
CCS(=O)(=O)Nc1ccc(-c2nnc(SCC(=O)c3cccc(OC)c3)o2)cc1	/	.	.	.	.	.
C[C@@H]1CN([C@H](C)CO)C(=O)c2cc(NC(=O)NC3CCCCC3)ccc2O[C@@H](C)CCCCO[C@@H]1CN(C)C(=O)Nc1ccc(F)cc1	.	/	/	/	/	/
COc1cc(NC(=O)c2ccc(Cl)cc2)c(OC)cc1Cl	/	.	.	.	.	74
CCc1nc(Nc2ccc(N3CCN(C(C)=O)CC3)cc2)c2oc3ccccc3c2n1	/	.	.	.	.	75
CCOC(=O)c1ccccc1-n1c(C)cc(C2N=C(N)Nc3nc4ccccc4n32)c1C (centres undefined)	.	.	45	.	.	.
O=C(c1ccccc1)c1c2c(cc3sc4ccccc4[n+]13)-c1cccc3cccc-2c13	/	105	22	.	.	.
COc1cc2c(cc1NC(=O)c1cc(-c3ccncc3)nc3ccccc13)oc1ccccc12	.	/	.	.	.	82.9
COc1ccc2sc(N(CCCN(C)C)C(=O)c3ccc(S(=O)(=O)N4CCCC4)cc3)nc2c1	.	.	.	.	.	.
CCn1c(SCC(=O)Nc2ccc(NC(=O)c3ccco3)c(OC)c2)nc2ccccc2c1=O	/	.	.	.	.	.
COc1ccccc1C1c2[nH]c3ccccc3c2C[C@H]2C(=O)N(C3CCN(Cc4ccccc4)CC3)CC(=O)N12 (some centres undefined)	.	.	38	.	.	.
